Results reported in ChEMBL document CHEMBL5303300, “EUbOPEN Chemogenomics Library - Multiplex” (2023).
Values joined by “and” are separate entries in the source; they are usually repeats but may differ in a detail not shown here. Equal entries are not always repeated.

Tests used:
Assay type in all cases: toxicity, cell-based
[1] = test system: U2OS; test: Multiplex assay against U2OS; details: human, number of replicates 2
Method in brief: (§1)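 Imaging took place on a CQ1 microscope at 37°C and 5% CO2 once compound had been added to live cells stained at seeding with Hoechst33342, BioTracker Green Microtubule Cytoskeleton Dye, MitoTracker Red and Annexin V Alexa Fluor 680. CellPathfinder machine-learning gating classed cells as Hoechst high-intensity objects or normal cells, classed normal cells as having healthy, pyknosed or fragmented nuclei, and classed pyknosed cells as mitotic or apoptotic. Tubulin, mitochondrial-mass and membrane-permeability phenotypes are per cents of the healthy-nucleus cells.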

[2] = test system: Fibroblast; test: Multiplex assay against human fibroblast; details: number of replicates 2; method in brief: as §1
[3] = test system: HEK-293T; test: Multiplex assay against HEK293T; details: human, number of replicates 2; method in brief: as §1
[4] = 12 h, 1 µM, compound concentration 1 uM
[5] = 12 h, 10 µM, compound concentration 10 uM
[6] = 24 h, 1 µM, compound concentration 1 uM
[7] = 24 h, 10 µM, compound concentration 10 uM
[8] = 48 h, 1 µM, compound concentration 1 uM
[9] = 48 h, 10 µM, compound concentration 10 uM

## CN1CCCN(C(=O)c2cccc(-c3ccc(/C=C4/C(=O)Nc5ccc(Cl)cc54)o3)c2)CC1
[1]; [4]
  Population Apoptotic (%): 64% and 66%
  Population Fragmented Nuclei (%): 9% and 10%
  Population Healthy Nuclei (%): 77% and 81%
  Population Hoechst High Intensity Objects (%): 0%
  Population Membrane Permeable-Phenotype (%): 0%
  Population Mitochondria Different-Phenotype (%): 6% and 0%
  Population Mitotic Cells (%): 35% and 33%
  Population Normal (%): 100%
  Population Pyknosed Nuclei (%): 13% and 8%
  Population Tubulin-Different-Phenotype (%): 70% and 43%
[1]; [5]
  Population Apoptotic (%): 91% and 64%
  Population Healthy Nuclei (%): 18% and 30%
  Population Hoechst High Intensity Objects (%): 0% and 10%
  Population Normal (%): 99% and 89%
  Population Pyknosed Nuclei (%): 68% and 26%
  Population Tubulin-Different-Phenotype (%): 100% and 56%
  Total Cell Count: 142 and 58
[1]; [6]
  Population Apoptotic (%): 62% and 87%
  Population Fragmented Nuclei (%): 7% and 8%
  Population Healthy Nuclei (%): 73%
  Population Hoechst High Intensity Objects (%): 0%
  Population Membrane Permeable-Phenotype (%): 6% and 2%
  Population Mitochondria Different-Phenotype (%): 3% and 5%
  Population Normal (%): 100%
  Population Pyknosed Nuclei (%): 19% and 18%
  Population Tubulin-Different-Phenotype (%): 53% and 72%
[1]; [7]
  Population Apoptotic (%): 95% and 57%
  Population Hoechst High Intensity Objects (%): 0% and 15%
  Population Normal (%): 99% and 85%
  Population Pyknosed Nuclei (%): 89% and 41%
  Population Tubulin-Different-Phenotype (%): 100% and 72%
  Total Cell Count: 136 and 60
[1]; [8]
  Population Apoptotic (%): 77% and 90%
  Population Fragmented Nuclei (%): 10%
  Population Healthy Nuclei (%): 65% and 61%
  Population Hoechst High Intensity Objects (%): 0%
  Population Membrane Permeable-Phenotype (%): 8% and 4%
  Population Mitochondria Different-Phenotype (%): 0% and 1%
  Population Mitotic Cells (%): 22% and 10%
  Population Normal (%): 100%
  Population Pyknosed Nuclei (%): 23% and 28%
  Population Tubulin-Different-Phenotype (%): 52% and 80%
  Total Cell Count: 38 and 106
[1]; [9]
  Population Apoptotic (%): 96% and 62%
  Population Healthy Nuclei (%): 22% and 27%
  Population Hoechst High Intensity Objects (%): 0% and 14%
  Population Normal (%): 100% and 85%
  Population Pyknosed Nuclei (%): 73% and 29%
  Population Tubulin-Different-Phenotype (%): 92% and 86%
  Total Cell Count: 127 and 64
[2]; [4]
  Population Apoptotic (%): 43% and 41%
  Population Fragmented Nuclei (%): 4% and 3%
  Population Healthy Nuclei (%): 79% and 72%
  Population Hoechst High Intensity Objects (%): 0%
  Population Membrane Permeable-Phenotype (%): 4% and 1%
  Population Mitochondria Different-Phenotype (%): 2%
  Population Mitotic Cells (%): 56% and 58%
  Population Normal (%): 100%
  Population Pyknosed Nuclei (%): 16% and 24%
  Population Tubulin-Different-Phenotype (%): 20%
  Total Cell Count: 283 and 162
[2]; [5]
  Population Apoptotic (%): 39% and 56%
  Population Fragmented Nuclei (%): 3% and 1%
  Population Healthy Nuclei (%): 8% and 3%
  Population Hoechst High Intensity Objects (%): 0%
  Population Mitochondria Different-Phenotype (%): 7% and 0%
  Population Mitotic Cells (%): 60% and 44%
  Population Normal (%): 99% and 100%
  Population Pyknosed Nuclei (%): 88% and 95%
  Population Tubulin-Different-Phenotype (%): 61% and 100%
  Total Cell Count: 156 and 131
[2]; [6]
  Population Apoptotic (%): 48% and 54%
  Population Fragmented Nuclei (%): 4%
  Population Healthy Nuclei (%): 83% and 75%
  Population Hoechst High Intensity Objects (%): 0%
  Population Membrane Permeable-Phenotype (%): 5% and 3%
  Population Mitochondria Different-Phenotype (%): 3% and 8%
  Population Mitotic Cells (%): 51% and 45%
  Population Normal (%): 100%
  Population Pyknosed Nuclei (%): 12% and 20%
  Population Tubulin-Different-Phenotype (%): 25%
  Total Cell Count: 271 and 164
[2]; [7]
  Population Apoptotic (%): 75% and 57%
  Population Fragmented Nuclei (%): 4% and 7%
  Population Healthy Nuclei (%): 17% and 13%
  Population Hoechst High Intensity Objects (%): 0%
  Population Membrane Permeable-Phenotype (%): 65% and 52%
  Population Mitochondria Different-Phenotype (%): 4% and 0%
  Population Mitotic Cells (%): 24% and 42%
  Population Normal (%): 100%
  Population Pyknosed Nuclei (%): 78%
  Population Tubulin-Different-Phenotype (%): 34% and 30%
  Total Cell Count: 135 and 165
[2]; [8]
  Population Apoptotic (%): 62% and 80%
  Population Fragmented Nuclei (%): 8% and 7%
  Population Healthy Nuclei (%): 81% and 78%
  Population Hoechst High Intensity Objects (%): 0%
  Population Membrane Permeable-Phenotype (%): 4% and 8%
  Population Mitochondria Different-Phenotype (%): 1%
  Population Mitotic Cells (%): 37% and 19%
  Population Normal (%): 100% and 99%
  Population Pyknosed Nuclei (%): 10% and 13%
  Population Tubulin-Different-Phenotype (%): 20% and 17%
  Total Cell Count: 269 and 155
[2]; [9]
  Population Apoptotic (%): 88% and 71%
  Population Fragmented Nuclei (%): 20% and 37%
  Population Healthy Nuclei (%): 26% and 18%
  Population Hoechst High Intensity Objects (%): 0%
  Population Membrane Permeable-Phenotype (%): 50% and 30%
  Population Mitochondria Different-Phenotype (%): 0%
  Population Mitotic Cells (%): 11% and 28%
  Population Normal (%): 100%
  Population Pyknosed Nuclei (%): 52% and 43%
  Population Tubulin-Different-Phenotype (%): 46% and 27%
  Total Cell Count: 120 and 174
[3]; [4]
  Population Apoptotic (%): 58% and 72%
  Population Fragmented Nuclei (%): 4%
  Population Healthy Nuclei (%): 88% and 86%
  Population Hoechst High Intensity Objects (%): 6%
  Population Membrane Permeable-Phenotype (%): 3% and 2%
  Population Mitochondria Different-Phenotype (%): 8% and 12%
  Population Mitotic Cells (%): 41% and 27%
  Population Normal (%): 93%
  Population Pyknosed Nuclei (%): 6% and 9%
  Population Tubulin-Different-Phenotype (%): 60% and 45%
  Total Cell Count: 923 and 535
[3]; [5]
  Population Apoptotic (%): 67% and 62%
  Population Fragmented Nuclei (%): 2% and 1%
  Population Healthy Nuclei (%): 86% and 92%
  Population Hoechst High Intensity Objects (%): 5% and 6%
  Population Membrane Permeable-Phenotype (%): 7% and 4%
  Population Mitochondria Different-Phenotype (%): 38% and 32%
  Population Mitotic Cells (%): 32% and 37%
  Population Normal (%): 94% and 93%
  Population Pyknosed Nuclei (%): 11% and 6%
  Population Tubulin-Different-Phenotype (%): 94% and 96%
  Total Cell Count: 365 and 416
[3]; [6]
  Population Apoptotic (%): 57% and 72%
  Population Fragmented Nuclei (%): 7% and 6%
  Population Healthy Nuclei (%): 86% and 85%
  Population Hoechst High Intensity Objects (%): 9%
  Population Membrane Permeable-Phenotype (%): 2% and 1%
  Population Mitochondria Different-Phenotype (%): 1% and 3%
  Population Mitotic Cells (%): 42% and 27%
  Population Normal (%): 90%
  Population Pyknosed Nuclei (%): 6% and 8%
  Population Tubulin-Different-Phenotype (%): 18% and 20%
  Total Cell Count: 1009 and 610
[3]; [7]
  Population Apoptotic (%): 64% and 56%
  Population Fragmented Nuclei (%): 4% and 2%
  Population Healthy Nuclei (%): 79% and 90%
  Population Hoechst High Intensity Objects (%): 2% and 4%
  Population Membrane Permeable-Phenotype (%): 7% and 8%
  Population Mitochondria Different-Phenotype (%): 34% and 29%
  Population Mitotic Cells (%): 35% and 43%
  Population Normal (%): 97% and 95%
  Population Pyknosed Nuclei (%): 16% and 7%
  Population Tubulin-Different-Phenotype (%): 84% and 87%
  Total Cell Count: 402 and 421
[3]; [8]
  Population Apoptotic (%): 43% and 64%
  Population Fragmented Nuclei (%): 16% and 12%
  Population Healthy Nuclei (%): 81% and 84%
  Population Hoechst High Intensity Objects (%): 6% and 5%
  Population Membrane Permeable-Phenotype (%): 0%
  Population Mitochondria Different-Phenotype (%): 1% and 4%
  Population Mitotic Cells (%): 56% and 35%
  Population Normal (%): 93% and 94%
  Population Pyknosed Nuclei (%): 2%
  Population Tubulin-Different-Phenotype (%): 14% and 15%
  Total Cell Count: 1019 and 606
[3]; [9]
  Population Apoptotic (%): 60% and 55%
  Population Fragmented Nuclei (%): 6%
  Population Healthy Nuclei (%): 46% and 55%
  Population Hoechst High Intensity Objects (%): 7% and 3%
  Population Membrane Permeable-Phenotype (%): 3% and 2%
  Population Mitochondria Different-Phenotype (%): 50% and 38%
  Population Mitotic Cells (%): 39% and 44%
  Population Normal (%): 92% and 96%
  Population Pyknosed Nuclei (%): 47% and 38%
  Population Tubulin-Different-Phenotype (%): 77% and 76%
  Total Cell Count: 403 and 446
